Results as given in PubChem BioAssay AID489030 (Sanford-Burnham Center for Chemical Genomics, 2010).
In all, about 330,000 compounds went through this assay and about 2,400 (0.73%) were called active. This excerpt belongs to a sample that is enriched for actives. Unmarked numbers belong to inactive results. How the source made its calls: active means inhibition of at least 40% at 20 µM; inactive means the rest.

What follows are compounds tested against Apoptotic protease-activating factor 1 (Homo sapiens) (UniProt O14727) (assay: inhibitors of human Apaf-1 apoptosome, primary screen, biochemical, DEVD-Rh110 fluorescence, uHTS (AID 489030;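 further: plate controls were DMSO wells for no effect and DEVD-CHO caspase inhibitor wells for full effect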)). Details: reconstituted apoptosome caspase-3 activity, at 20 µM, hits give high values.
Chain of Apoptotic protease-activating factor 1 (Homo sapiens) (O14727 whole entry, looked up): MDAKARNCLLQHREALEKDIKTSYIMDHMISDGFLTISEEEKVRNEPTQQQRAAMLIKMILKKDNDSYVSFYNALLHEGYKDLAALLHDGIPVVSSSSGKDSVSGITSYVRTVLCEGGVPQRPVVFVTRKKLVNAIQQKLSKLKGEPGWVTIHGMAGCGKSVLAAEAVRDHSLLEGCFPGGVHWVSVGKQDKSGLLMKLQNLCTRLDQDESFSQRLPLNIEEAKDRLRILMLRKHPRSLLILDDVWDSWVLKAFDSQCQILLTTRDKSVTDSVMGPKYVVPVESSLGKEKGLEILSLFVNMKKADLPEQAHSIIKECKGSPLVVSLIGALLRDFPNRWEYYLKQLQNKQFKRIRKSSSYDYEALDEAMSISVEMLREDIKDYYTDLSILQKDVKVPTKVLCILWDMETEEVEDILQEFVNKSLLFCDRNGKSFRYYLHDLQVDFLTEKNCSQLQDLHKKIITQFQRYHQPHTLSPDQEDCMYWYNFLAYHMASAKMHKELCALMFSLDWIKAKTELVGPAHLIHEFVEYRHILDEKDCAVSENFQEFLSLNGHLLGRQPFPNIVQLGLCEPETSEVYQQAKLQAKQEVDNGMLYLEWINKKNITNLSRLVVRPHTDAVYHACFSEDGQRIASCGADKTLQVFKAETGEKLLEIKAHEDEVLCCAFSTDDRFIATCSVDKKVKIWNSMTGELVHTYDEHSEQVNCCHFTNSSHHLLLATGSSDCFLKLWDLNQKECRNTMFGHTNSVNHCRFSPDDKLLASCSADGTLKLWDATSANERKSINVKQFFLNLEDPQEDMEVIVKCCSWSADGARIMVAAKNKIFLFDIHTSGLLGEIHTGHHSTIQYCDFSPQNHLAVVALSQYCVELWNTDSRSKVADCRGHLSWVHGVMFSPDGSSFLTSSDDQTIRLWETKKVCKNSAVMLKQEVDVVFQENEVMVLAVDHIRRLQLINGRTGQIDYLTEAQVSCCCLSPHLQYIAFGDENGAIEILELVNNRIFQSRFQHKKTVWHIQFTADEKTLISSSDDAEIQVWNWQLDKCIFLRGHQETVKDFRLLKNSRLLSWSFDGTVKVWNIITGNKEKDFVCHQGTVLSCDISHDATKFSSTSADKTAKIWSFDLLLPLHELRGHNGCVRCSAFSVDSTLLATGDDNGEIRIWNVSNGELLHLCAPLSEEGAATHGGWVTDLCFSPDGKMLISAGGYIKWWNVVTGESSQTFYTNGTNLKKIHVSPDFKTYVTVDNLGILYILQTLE
How it was run: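 Medium: Hepes buffer, pH 7.5 / System: biochemical Apaf-1 apoptosome reconstitution / Measured by: Rh110 fluorescence, excitation 480 nm, emission 540 nm / Times: compound with Apaf-1, dATP, procaspase-3 30 min, then 50 min reaction, room temperature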
Compound CNC(=O)N(C)c1nnc(C(C)(C)C)s1 has an inhibition of -10.6%.
With CC(=C1C(=O)c2ccccc2C1=O)N1CCN(CCN=Cc2c(O)n(C)c(=O)n(C)c2=O)CC1 the inhibition was 1.31%.
Work on Cc1cccc(-n2c(O)c(/C=N/N3CCOCC3)c(=O)[nH]c2=S)c1 yielded an inhibition of 3.6%.
Work on O=C(Cc1ccc(Cl)cc1)NCCN1CCN(C(=O)Cc2ccc(Cl)cc2)CC1 yielded an inhibition of -6.49%.
With Cn1c(O)c(C=NCCN2CCNCC2)c(=O)n(C)c1=O the inhibition was 6.24%.
With COC(=O)CN1C(=O)C2(C(C(=O)OC)=C(N)Oc3ccccc32)C2=C1CC(C)(C)CC2=O (stereo not given) the inhibition was -21%.
CCOc1ccc(CN(CCCl)CCCl)cc1C(=O)OC gave an inhibition of -1.62%.
For CCc1nc2ccccc2c(=O)n1-c1cccc(OC)c1, the inhibition was -11.3%.
CCOC(=O)C(O)(c1ccc(NC(=O)c2ccco2)c(OC)c1)C(F)(F)F (stereo not given) was tested, and the inhibition was 5.81%.
Compound CC(=O)NC(=O)NC(C)Cc1ccccc1 (stereo not given) has an inhibition of -10.3%.
Work on CCCCn1c(=O)c(C(=O)Nc2ccccc2Cl)c(O)c2ccccc21 yielded an inhibition of -6.34%.
In the case of CC(Cc1ccccc1)NC=O (stereo not given), the inhibition was 5.78%.
Work on C=CCN1C(=O)NC(=O)/C(=C/c2ccc(OCC(=O)Nc3ccc(C)cc3)cc2)C1=O yielded an inhibition of 8.4%.
CNCC(O)c1cc(F)c(OCc2ccccc2)c(OCc2ccccc2)c1F (stereo not given) was tested, and the inhibition was 45.9% (active).
Compound CC/C(=N\NC(=O)c1ccccc1O)c1c(O)n(Cc2ccccc2)c(=O)[nH]c1=O has an inhibition of -8.27%.
Compound CCOC(=O)c1c(N)n(CCN2CCOCC2)c2nc3ccccc3nc12 has an inhibition of -3.48%.
COC(=O)C1=C(c2ccccc2)C[C@@H]2CC[C@H]1N2C(=O)NCc1ccco1 showed an inhibition of 3.27%.
For CCCCCn1c(=O)c(C(=O)Nc2c(C)n(C)n(-c3ccccc3)c2=O)c(O)c2ccccc21, the inhibition was 46.4% (active).
With COC(=O)C1=C(c2c(C)noc2C)C[C@@H]2CC[C@H]1N2C(=O)NCc1ccc2c(c1)OCO2 the inhibition was 1.57%.
c1ccc2sc(N3CCNCC3)nc2c1 gave an inhibition of -11.3%.
For CCCCCn1c(=O)c(C(=O)NCc2ccccc2)c(O)c2ccccc21, the inhibition was -34.9%.
For CCCCCCCCCCCCn1ccc(=N)cc1, the inhibition was 43.9% (active).
CN(C)C(=O)Oc1ccc(NC(=O)N2CCOCC2)cc1 showed an inhibition of -15%.
For CCOC(=O)c1c(N)n(Cc2ccccc2)c2nc3ccccc3nc12, the inhibition was 79.9% (active).
With CC(C)c1c(CN(C)C(C)Cc2ccccc2)n(C)n(-c2ccccc2)c1=O (stereo not given) the inhibition was 9.08%.
CN(C)/C=C(\C=[N+](C)C)c1[nH]ncc1[N+](=O)[O-] gave an inhibition of -1.23%.
CC(Cc1ccccc1)NCCC(c1ccccc1)c1ccccc1 (stereo not given) was tested, and the inhibition was 41.5% (active).
For COc1cc(Cn2c(N)c(C(=O)NCc3ccco3)c3nc4ccccc4nc32)cc(OC)c1OC, the inhibition was 96.1% (active).
Compound COC(=O)C1=C(c2ccc(F)cc2F)C[C@@H]2CC[C@H]1N2C(=O)NC1CC1 has an inhibition of 3.15%.
Compound CCCn1c(C(=O)c2ccccc2OC)nc2ccccc21 has an inhibition of 6.27%.
